# Reference: ChEMBL document CHEMBL2163301, “Substrates for efficient fluorometric screening employing the NAD-dependent sirtuin 5 lysine deacylase (KDAC) enzyme” (J Med Chem, 2012)
# Active and inactive are the calls of the source. The rule behind the calls is not given here. *1 amine or outer side, *2 acyl side, *3 side chain or, on linkers, in order; H or OH if unused. Where a SMILES comes first, the peptide text is derived from it. The star is where a group is joined. AMC = Cc1cc(=O)oc2cc(N*)ccc12; Suc = O=C(CCC(=O)[*:2])[*:1]
# Tests used:
# [1] = biological target: T1, NAD-dependent protein deacetylase sirtuin-1 (Homo sapiens) (UniProt Q96EB6); test: Activity of human SIRT1 assessed as decrotonylation of compound at 50 uM after 1 hr by trypsin developer-based fluorescence assay
# T1 sequence (whole entry): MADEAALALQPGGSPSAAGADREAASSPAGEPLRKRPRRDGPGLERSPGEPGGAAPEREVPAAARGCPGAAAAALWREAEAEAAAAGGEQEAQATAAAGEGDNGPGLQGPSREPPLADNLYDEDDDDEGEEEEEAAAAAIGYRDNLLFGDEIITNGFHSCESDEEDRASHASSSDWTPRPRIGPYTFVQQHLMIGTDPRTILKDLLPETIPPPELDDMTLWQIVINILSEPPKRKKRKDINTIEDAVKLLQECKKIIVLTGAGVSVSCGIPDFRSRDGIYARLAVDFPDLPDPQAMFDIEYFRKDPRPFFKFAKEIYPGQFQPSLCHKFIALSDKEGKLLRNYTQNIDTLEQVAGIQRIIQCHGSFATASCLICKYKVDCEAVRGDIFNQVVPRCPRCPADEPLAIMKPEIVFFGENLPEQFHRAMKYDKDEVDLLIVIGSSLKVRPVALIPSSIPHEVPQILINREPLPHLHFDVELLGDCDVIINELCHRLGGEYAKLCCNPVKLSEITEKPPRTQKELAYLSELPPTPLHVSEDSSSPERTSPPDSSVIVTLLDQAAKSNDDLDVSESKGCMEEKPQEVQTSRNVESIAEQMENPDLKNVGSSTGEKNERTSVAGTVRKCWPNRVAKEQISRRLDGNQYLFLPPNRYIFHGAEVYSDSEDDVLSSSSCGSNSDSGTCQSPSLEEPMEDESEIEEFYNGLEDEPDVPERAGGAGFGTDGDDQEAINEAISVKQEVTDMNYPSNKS
# Procedure, shortened: (§1)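 Recombinant sirtuin at 1 μg per 50 μL reaction, with SIRT1-GST fusion as the SIRT1 source. Fluorogenic substrate and NAD incubated in Tris-Cl buffer pH 8.0 with BSA (1 mg/mL) for 1 h at 37 °C. Developer with nicotinamide (2 mM) and trypsin (0.4 mg/mL) added, 15–30 min at room temperature. Fluorescence read at ex 360/em 460 nm and normalized to no-enzyme wells. At least two experiments in duplicate.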
# [2] = biological target: NAD-dependent protein deacylase sirtuin-6 (Homo sapiens) (UniProt Q8N6T7); test: Activity of human SIRT6 assessed as decrotonylation of compound at 50 uM after 1 hr by trypsin developer-based fluorescence assay; procedure, shortened: as §1
# NAD-dependent protein deacylase sirtuin-6 (Homo sapiens), sequence (Q8N6T7 whole entry): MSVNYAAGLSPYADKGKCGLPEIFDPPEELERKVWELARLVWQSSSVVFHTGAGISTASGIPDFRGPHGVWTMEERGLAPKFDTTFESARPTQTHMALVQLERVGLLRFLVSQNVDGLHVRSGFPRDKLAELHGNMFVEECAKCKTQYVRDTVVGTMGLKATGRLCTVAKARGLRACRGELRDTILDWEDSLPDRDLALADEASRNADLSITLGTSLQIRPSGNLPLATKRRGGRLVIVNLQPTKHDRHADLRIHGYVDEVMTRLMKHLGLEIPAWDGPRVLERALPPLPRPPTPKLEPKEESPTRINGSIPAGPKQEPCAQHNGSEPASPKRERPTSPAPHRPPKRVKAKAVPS
# [3] = biological target: T2, NAD-dependent protein deacetylase sirtuin-2 (Homo sapiens) (UniProt Q8IXJ6); test: Activity of human SIRT2 assessed as decrotonylation of compound at 50 uM after 1 hr by trypsin developer-based fluorescence assay; procedure, shortened: as §1
# T2 sequence (whole entry): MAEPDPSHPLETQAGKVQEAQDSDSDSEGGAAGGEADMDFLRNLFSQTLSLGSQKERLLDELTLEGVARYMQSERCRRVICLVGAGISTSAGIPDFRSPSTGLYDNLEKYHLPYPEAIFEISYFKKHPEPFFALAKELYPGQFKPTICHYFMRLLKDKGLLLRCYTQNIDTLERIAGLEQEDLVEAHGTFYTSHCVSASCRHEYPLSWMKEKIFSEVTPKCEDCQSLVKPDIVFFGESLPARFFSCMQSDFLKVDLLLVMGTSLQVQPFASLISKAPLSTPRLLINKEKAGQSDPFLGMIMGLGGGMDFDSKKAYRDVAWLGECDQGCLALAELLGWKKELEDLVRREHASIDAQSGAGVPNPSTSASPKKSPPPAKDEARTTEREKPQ
# [4] = biological target: NAD-dependent protein deacylase sirtuin-5, mitochondrial (Homo sapiens) (UniProt Q9NXA8); test: Activity of human SIRT5 assessed as decrotonylation of compound at 50 uM after 1 hr by trypsin developer-based fluorescence assay; procedure, shortened: as §1
# NAD-dependent protein deacylase sirtuin-5, mitochondrial (Homo sapiens), sequence (Q9NXA8 37-310 limits assumed): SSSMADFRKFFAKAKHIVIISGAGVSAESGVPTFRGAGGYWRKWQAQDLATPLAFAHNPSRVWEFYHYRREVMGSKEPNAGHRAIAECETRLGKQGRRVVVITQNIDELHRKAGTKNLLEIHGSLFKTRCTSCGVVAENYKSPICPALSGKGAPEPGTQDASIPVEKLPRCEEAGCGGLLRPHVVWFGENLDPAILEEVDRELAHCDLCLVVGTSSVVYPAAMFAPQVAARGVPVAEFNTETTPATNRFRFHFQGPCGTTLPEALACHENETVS
# [5] = biological target: T3, NAD-dependent protein deacetylase sirtuin-3, mitochondrial (Homo sapiens) (UniProt Q9NTG7); test: Activity of human SIRT3 assessed as decrotonylation of compound at 50 uM after 1 hr by trypsin developer-based fluorescence assay; procedure, shortened: as §1
# T3 sequence (whole entry): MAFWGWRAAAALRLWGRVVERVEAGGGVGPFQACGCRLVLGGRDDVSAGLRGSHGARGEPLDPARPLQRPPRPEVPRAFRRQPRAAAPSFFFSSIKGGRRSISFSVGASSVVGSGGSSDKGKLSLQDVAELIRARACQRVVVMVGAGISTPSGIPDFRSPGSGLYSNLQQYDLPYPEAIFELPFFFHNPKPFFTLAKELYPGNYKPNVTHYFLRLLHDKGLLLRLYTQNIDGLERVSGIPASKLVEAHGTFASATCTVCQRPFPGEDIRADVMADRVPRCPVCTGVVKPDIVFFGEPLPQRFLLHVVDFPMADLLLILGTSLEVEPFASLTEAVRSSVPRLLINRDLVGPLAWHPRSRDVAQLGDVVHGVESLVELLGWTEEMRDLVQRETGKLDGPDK
# [6] = biological target: T3, NAD-dependent protein deacetylase sirtuin-3, mitochondrial (Homo sapiens); test: Activity of human SIRT3 assessed as deacylation of compound at 50 uM after 1 hr by trypsin developer-based fluorescence assay; procedure, shortened: as §1
# [7] = biological target: NAD-dependent protein deacylase sirtuin-5, mitochondrial (Homo sapiens) (UniProt Q9NXA8); test: Activity of human SIRT5 assessed as deacylation of compound at 50 uM after 1 hr by trypsin developer-based fluorescence assay; procedure, shortened: as §1
# [8] = biological target: T1, NAD-dependent protein deacetylase sirtuin-1 (Homo sapiens); test: Activity of human full length SIRT1 enzyme at 50 uM after 1 hr by trypsin developer-based fluorescence assay
# Procedure, shortened: (§2)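 Acetylated substrates were each treated with commercial full-length His-tagged SIRT1 or truncated SIRT1-GST fusion, with NAD, in Tris-Cl pH 8.0 buffer containing BSA. End point: 1 h at 37 °C, then nicotinamide (2 mM)/trypsin (0.4 mg/mL) developer for 15–30 min at room temperature. Fluorescence read at ex 360/em 460 nm against no-enzyme control wells.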
# [9] = biological target: T2, NAD-dependent protein deacetylase sirtuin-2 (Homo sapiens); test: Activity of human SIRT2 assessed as deacylation of compound at 50 uM after 1 hr by trypsin developer-based fluorescence assay; procedure, shortened: as §1
# [10] = biological target: T4, NAD-dependent protein lipoamidase sirtuin-4, mitochondrial (Homo sapiens) (UniProt Q9Y6E7); test: Activity of recombinant human SIRT4 assessed as deacylation of compound at 50 uM after 1 hr by trypsin developer-based fluorescence assay; procedure, shortened: as §1
# T4 sequence (whole entry): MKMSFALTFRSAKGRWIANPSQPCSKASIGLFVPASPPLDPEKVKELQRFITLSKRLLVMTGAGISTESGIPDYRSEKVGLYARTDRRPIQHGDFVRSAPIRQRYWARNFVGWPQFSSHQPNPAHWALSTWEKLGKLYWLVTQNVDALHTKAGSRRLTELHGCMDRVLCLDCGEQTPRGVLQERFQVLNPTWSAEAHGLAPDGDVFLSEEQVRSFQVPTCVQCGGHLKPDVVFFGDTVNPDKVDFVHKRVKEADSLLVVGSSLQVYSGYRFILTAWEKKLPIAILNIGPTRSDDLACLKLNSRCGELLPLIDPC
# [11] = biological target: NAD-dependent protein deacylase sirtuin-6 (Homo sapiens) (UniProt Q8N6T7); test: Activity of human SIRT6 assessed as deacylation of compound at 50 uM after 1 hr by trypsin developer-based fluorescence assay; procedure, shortened: as §1
# [12] = biological target: T5, NAD-dependent protein deacetylase sirtuin-7 (Homo sapiens) (UniProt Q9NRC8); test: Activity of recombinant human SIRT7 assessed as deacylation of compound at 50 uM after 1 hr by trypsin developer-based fluorescence assay; procedure, shortened: as §1
# T5 sequence (whole entry): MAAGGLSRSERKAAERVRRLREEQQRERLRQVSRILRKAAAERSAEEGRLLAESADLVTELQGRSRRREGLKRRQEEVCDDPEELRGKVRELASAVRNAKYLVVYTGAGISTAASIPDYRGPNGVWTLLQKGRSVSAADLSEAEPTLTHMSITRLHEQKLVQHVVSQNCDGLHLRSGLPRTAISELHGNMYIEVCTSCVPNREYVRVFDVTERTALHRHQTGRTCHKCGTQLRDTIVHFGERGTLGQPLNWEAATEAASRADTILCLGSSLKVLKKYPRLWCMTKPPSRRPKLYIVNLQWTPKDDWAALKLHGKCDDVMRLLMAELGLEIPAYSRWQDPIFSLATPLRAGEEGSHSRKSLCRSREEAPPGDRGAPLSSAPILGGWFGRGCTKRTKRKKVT
# [13] = biological target: T1, NAD-dependent protein deacetylase sirtuin-1 (Homo sapiens); test: Activity of human SIRT1 assessed as deacylation of compound at 50 uM after 1 hr by trypsin developer-based fluorescence assay; procedure, shortened: as §1
# [14] = biological target: T1, NAD-dependent protein deacetylase sirtuin-1 (Homo sapiens); test: Activity of human truncated SIRT1-GST fusion protein at 50 uM after 1 hr by trypsin developer-based fluorescence assay; procedure, shortened: as §2
SMILES,Activity [1],Activity [2],Activity [3],Activity [4],Activity [5],Activity [6],Activity [7],Activity [8],Activity [9],Activity [10],Activity [11],Activity [12],Activity [13],Activity [14]
C/C=C/C(=O)NCCCC[C@H](NC(=O)CNC(=O)[C@H](CC(C)C)NC(C)=O)C(=O)Nc1ccc2c(C)cc(=O)oc2c1,inactive,inactive,inactive,inactive,inactive,,,,,,,,,
CC(=O)NCCCC[C@H](NC(=O)[C@H](CCCNC(=N)N)NC(=O)[C@H](C)NC(=O)[C@@H](NC(C)=O)[C@H](C)O)C(=O)Nc1ccc2c(C)cc(=O)oc2c1,,,,,,Active,inactive,Active,Active,inactive,inactive,inactive,Active,Active
CC(=O)NCCCC[C@H](NC(C)=O)C(=O)Nc1ccc2c(C)cc(=O)oc2c1,,,,,,Active,inactive,inactive,Active,inactive,inactive,inactive,Active,inactive
CC(=O)NCCCC[C@H](NC(=O)CNC(=O)[C@H](CC(C)C)NC(C)=O)C(=O)Nc1ccc2c(C)cc(=O)oc2c1 (Ac-Leu-Gly-Lys(Ac)-{AMC}),,,,,,Active,inactive,inactive,Active,inactive,inactive,inactive,Active,inactive
CC(=O)N[C@@H](CC(C)C)C(=O)NCC(=O)N[C@@H](CCCCNC(=O)CCC(=O)O)C(=O)Nc1ccc2c(C)cc(=O)oc2c1 (Ac-Leu-Gly-Lys(Suc)-{AMC}),,,,,,,Active,,,inactive,inactive,inactive,,
